Consider 15 compounds from ChEMBL document CHEMBL4808214, “Structure-activity relationship studies in substituted sulfamoyl benzamidothiazoles that prolong NF-κB activation” (Bioorg Med Chem, 2021).

Activity calls are given as the source filed them. The rule behind the calls is not given here.

T1 sequence (P19838 whole entry, looked up): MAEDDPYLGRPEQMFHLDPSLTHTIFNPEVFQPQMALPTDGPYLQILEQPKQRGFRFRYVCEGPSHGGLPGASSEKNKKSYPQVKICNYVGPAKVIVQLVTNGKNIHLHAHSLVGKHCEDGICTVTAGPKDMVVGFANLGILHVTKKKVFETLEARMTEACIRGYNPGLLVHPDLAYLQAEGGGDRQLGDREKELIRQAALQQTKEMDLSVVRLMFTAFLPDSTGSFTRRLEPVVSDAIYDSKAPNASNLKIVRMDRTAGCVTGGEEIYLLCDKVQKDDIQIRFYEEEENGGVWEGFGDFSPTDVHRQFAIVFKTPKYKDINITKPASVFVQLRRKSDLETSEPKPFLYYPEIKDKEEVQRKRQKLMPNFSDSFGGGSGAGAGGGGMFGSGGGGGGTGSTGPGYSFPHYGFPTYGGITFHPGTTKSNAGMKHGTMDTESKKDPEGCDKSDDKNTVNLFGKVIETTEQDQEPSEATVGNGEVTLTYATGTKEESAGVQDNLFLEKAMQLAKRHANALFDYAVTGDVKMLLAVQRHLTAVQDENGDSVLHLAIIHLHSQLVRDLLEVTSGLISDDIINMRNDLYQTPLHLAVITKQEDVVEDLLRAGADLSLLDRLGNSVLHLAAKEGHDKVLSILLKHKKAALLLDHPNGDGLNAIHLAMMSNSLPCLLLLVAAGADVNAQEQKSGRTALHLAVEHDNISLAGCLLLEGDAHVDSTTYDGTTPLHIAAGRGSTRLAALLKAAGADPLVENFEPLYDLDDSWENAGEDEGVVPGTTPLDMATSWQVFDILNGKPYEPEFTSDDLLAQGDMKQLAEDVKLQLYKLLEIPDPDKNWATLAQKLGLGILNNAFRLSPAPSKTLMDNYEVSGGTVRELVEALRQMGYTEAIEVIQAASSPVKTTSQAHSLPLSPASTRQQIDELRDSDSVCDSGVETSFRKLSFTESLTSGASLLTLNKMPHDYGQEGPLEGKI
T1 sequence (Q00653 whole entry, looked up): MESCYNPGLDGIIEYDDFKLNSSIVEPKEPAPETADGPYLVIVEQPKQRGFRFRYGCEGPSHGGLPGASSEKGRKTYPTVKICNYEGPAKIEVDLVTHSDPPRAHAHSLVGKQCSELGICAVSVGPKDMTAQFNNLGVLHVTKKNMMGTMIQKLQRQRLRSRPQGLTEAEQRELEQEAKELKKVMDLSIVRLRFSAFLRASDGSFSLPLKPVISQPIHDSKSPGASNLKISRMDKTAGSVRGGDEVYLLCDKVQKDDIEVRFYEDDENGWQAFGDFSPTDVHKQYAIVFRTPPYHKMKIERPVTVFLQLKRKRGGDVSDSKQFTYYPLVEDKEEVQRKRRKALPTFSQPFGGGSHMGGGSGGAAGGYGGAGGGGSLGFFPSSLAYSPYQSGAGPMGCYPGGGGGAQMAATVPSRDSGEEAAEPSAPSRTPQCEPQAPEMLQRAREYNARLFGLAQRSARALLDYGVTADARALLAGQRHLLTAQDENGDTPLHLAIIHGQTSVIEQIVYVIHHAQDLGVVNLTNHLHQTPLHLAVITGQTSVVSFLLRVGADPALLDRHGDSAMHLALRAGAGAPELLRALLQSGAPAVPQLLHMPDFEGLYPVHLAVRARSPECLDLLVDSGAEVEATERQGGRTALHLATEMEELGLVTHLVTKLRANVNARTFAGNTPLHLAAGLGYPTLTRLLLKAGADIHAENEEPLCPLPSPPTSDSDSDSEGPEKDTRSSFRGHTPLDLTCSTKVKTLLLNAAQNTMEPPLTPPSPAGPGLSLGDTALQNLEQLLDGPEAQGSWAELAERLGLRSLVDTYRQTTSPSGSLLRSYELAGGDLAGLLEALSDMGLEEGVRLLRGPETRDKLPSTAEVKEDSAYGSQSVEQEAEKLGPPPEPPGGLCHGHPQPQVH
T1 sequence (Q04206 whole entry, looked up): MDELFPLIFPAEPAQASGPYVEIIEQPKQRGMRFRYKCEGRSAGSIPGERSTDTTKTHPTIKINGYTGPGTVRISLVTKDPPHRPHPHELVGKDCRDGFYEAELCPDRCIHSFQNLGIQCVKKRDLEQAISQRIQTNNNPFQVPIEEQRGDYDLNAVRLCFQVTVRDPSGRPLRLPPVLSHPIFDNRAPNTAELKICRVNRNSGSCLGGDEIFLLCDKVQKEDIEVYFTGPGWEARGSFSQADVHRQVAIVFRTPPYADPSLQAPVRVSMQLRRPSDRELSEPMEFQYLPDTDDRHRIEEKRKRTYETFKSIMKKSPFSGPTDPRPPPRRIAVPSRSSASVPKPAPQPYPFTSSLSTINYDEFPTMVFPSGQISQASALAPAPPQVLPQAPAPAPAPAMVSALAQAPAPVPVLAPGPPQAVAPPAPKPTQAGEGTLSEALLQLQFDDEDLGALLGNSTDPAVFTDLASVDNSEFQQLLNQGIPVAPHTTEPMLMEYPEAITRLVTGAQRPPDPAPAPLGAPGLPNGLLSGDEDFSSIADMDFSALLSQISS

The first series has as its system BMDC. Nature of the series: Activation of NF-kappaB in mouse BMDC cells assessed as enhanced IL-12 production in the presence of LPS at 5 uM measured by ELISA relative to control. Format: cell-based. The conditions noted are these: filed as activator. The method, boiled down: (§1)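 THP-1 cells and BMDCs from the femurs and tibias of C57BL/6 mice were treated overnight with compound (5 μM) or vehicle (0.5% DMSO), with or without LPS at 1 ng/mL. Secreted IL-8 (THP-1) and IL-12 (BMDC) in the supernatant were measured by ELISA.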
On the technique in general: In an ELISA, binding on a coated surface is turned into a signal by an enzyme label.
For `CCCC#Cc1sc(NC(=O)c2ccc(S(=O)(=O)N3CCCCC3)cc2)nc1-c1cc(C)ccc1C`, the outcome was Active.
`CCCC1CCN(S(=O)(=O)c2ccc(C(=O)Nc3nc(-c4cc(C)ccc4C)cs3)cc2)CC1`: the result was Active.
Still for that read-out and setting: in the case of `Cc1ccc(Br)c(-c2csc(NC(=O)c3ccc(S(=O)(=O)N4CCCCC4)cc3)n2)c1` it was “Active”.
On the same count and under the same terms, the same measure for `Cc1ccc(C)c(-c2csc(NC(=O)c3ccc(S(=O)(=O)N4CCCCC4)cc3)n2)c1`: “Active”.

The test system of the next series is THP-1. Description: Cytotoxicity against human THP-1 cells assessed as cell viability at 5 uM measured after 18 hrs by MTT assay relative to control. The series is classed as cell-based. The conditions noted are these: thp-1, 18 h. The method in brief:
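THP-1 cells were plated at 10^5/well in RPMI with 10% FBS and penicillin/streptomycin, then given compound at 5 μM final (0.5% DMSO) for 18 h. MTT at 0.5 mg/mL was added for 4–6 h, followed by SDS/HCl lysis buffer overnight. Absorbance was read at 570 nm against a 650 nm reference. Viability was normalized to DMSO as 100%.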
(Tetrazolium assays rely on reduction of a dye to a coloured formazan, in cell work by metabolically active cells.)
Regarding `CCCC#Cc1sc(NC(=O)c2ccc(S(=O)(=O)N3CCCCC3)cc2)nc1-c1cc(C)ccc1C`, the Activity was 106%.
The same measure, in the same setting: the same measure for `CCCC1CCN(S(=O)(=O)c2ccc(C(=O)Nc3nc(-c4cc(C)ccc4C)cs3)cc2)CC1`: 111%; for `Cc1ccc(Br)c(-c2csc(NC(=O)c3ccc(S(=O)(=O)N4CCCCC4)cc3)n2)c1`: 98%.
Same read-out and setting: in the case of `Cc1ccc(C)c(-c2csc(NC(=O)c3ccc(S(=O)(=O)N4CCCCC4)cc3Br)n2)c1` it was 96%.
On the same count and under the same terms, in the case of `CC(C)(C)c1csc(NC(=O)c2ccc(S(=O)(=O)N3CCCCC3)cc2)n1` it was 113%; in that of `Cc1ccc(C)c(-c2csc(NC(=O)c3ccc(S(=O)(=O)N4CCCCC4)cn3)n2)c1`, 94%; in that of `Cc1cc(C)cc(-c2csc(NC(=O)c3ccc(S(=O)(=O)N4CCCCC4)cc3)n2)c1`, 91%.
With `Cc1ccc(C)c(-c2csc(NC(=O)c3ccc(S(=O)(=O)N4CCCCC4)cc3)n2)c1`, the Activity worked out at 103%.
Take `Cc1ccc(C)c(-c2csc(NC(=O)c3ccc(S(=O)(=O)N4CCCCC4)c(Br)c3)n2)c1`: the Activity was found to be 90%.
Same read-out and setting: the same measure for `CCCCCc1sc(NC(=O)c2ccc(S(=O)(=O)N3CCCCC3)cc2)nc1-c1cc(C)ccc1C`: 108%.
On the same count and under the same terms, in the case of `CC(=O)N1CCN(S(=O)(=O)c2ccc(C(=O)Nc3nc(-c4cc(C)ccc4C)cs3)cc2)CC1` it was 114%; in that of `CCCCc1sc(NC(=O)c2ccc(S(=O)(=O)N3CCCCC3)cc2)nc1-c1cc(C)ccc1C`, 129%.
On the same count and under the same terms, in the case of `Cc1cccc(C)c1-c1csc(NC(=O)c2ccc(S(=O)(=O)N3CCCCC3)cc2)n1` it was 100%.
As to `CCc1sc(NC(=O)c2ccc(S(=O)(=O)N3CCCCC3)cc2)nc1-c1cc(C)ccc1C`, the Activity was 104%.
Same read-out and setting: the same measure for `Cc1ccc(C)c(-c2c[nH]c(NC(=O)c3ccc(S(=O)(=O)N4CCCCC4)cc3)n2)c1`: 51%.

Another series concerns the target T1, Nuclear factor NF-kappa-B complex (Homo sapiens) (UniProt Q00653+P19838+Q04206). Description: Activation of NF-kappaB in human THP-1 cells assessed as increase in IL-8 production in the presence of LPS at 5 uM measured by ELISA relative to control. Format: cell-based. The conditions noted are these: filed as activator. The method in brief:
as §1
`CCCC#Cc1sc(NC(=O)c2ccc(S(=O)(=O)N3CCCCC3)cc2)nc1-c1cc(C)ccc1C`: the result was Active.
On the same count and under the same terms, in the case of `CCCC1CCN(S(=O)(=O)c2ccc(C(=O)Nc3nc(-c4cc(C)ccc4C)cs3)cc2)CC1` it was “Active”; in that of `Cc1ccc(Br)c(-c2csc(NC(=O)c3ccc(S(=O)(=O)N4CCCCC4)cc3)n2)c1`, “Active”.
Still for that read-out and setting: in the case of `Cc1ccc(C)c(-c2csc(NC(=O)c3ccc(S(=O)(=O)N4CCCCC4)cc3)n2)c1` it was “Active”.

A further series is filed under the species Mus musculus. Nature of the series: Co-adjuvanticity in MPLA/OVA-immunized BALB/c mouse assessed as increase in ovalbumin specific IgG production at 50 nmol treated on day 0 and 21 measured after 28 days by ELISA. The series is classed as functional, organism-based. The conditions noted are these: time 28.0 day. The method, boiled down:
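BALB/c mice aged 7–9 weeks, n=5 per group, were injected into the gastrocnemius muscle on days 0 and 21. Mice were bled on day 28 and OVA-specific IgG titers measured by ELISA. Groups were compared with one-way ANOVA and Dunnett's post hoc test.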
Consider `CCCC#Cc1sc(NC(=O)c2ccc(S(=O)(=O)N3CCCCC3)cc2)nc1-c1cc(C)ccc1C`, for which the outcome was Active.
As for `CCCC1CCN(S(=O)(=O)c2ccc(C(=O)Nc3nc(-c4cc(C)ccc4C)cs3)cc2)CC1`, the outcome was Active.

A further series deals with T1, Nuclear factor NF-kappa-B complex (Homo sapiens). Description: Activation of NF-kappaB in human THP1-Blue NF-kappaB cells co-expressing NFkappaB-inducible SEAP assessed as increase in SEAP activity at 5 uM measured after 20 hrs by quanti-blue based colorimetric assay relative to control. The series is classed as cell-based. The conditions noted are these: filed as activator. The method in brief:
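THP1-Blue NF-κB reporter cells plated at 10^5/well in RPMI with 10% FBS, penicillin/streptomycin and Normocin. Compound added at 5 μM final (0.5% DMSO), then incubated 20 h. Secreted SEAP in the supernatant was read colorimetrically with QuantiBlue at 630 nm. Two-point normalization set vehicle (0.5% DMSO) as 100% and a reference activator as 200%.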
For the compound `CCCC#Cc1sc(NC(=O)c2ccc(S(=O)(=O)N3CCCCC3)cc2)nc1-c1cc(C)ccc1C`, the Activity was found to be 393%.
Still for that read-out and setting: in the case of `CCCC1CCN(S(=O)(=O)c2ccc(C(=O)Nc3nc(-c4cc(C)ccc4C)cs3)cc2)CC1` it was 517%; in that of `Cc1ccc(Br)c(-c2csc(NC(=O)c3ccc(S(=O)(=O)N4CCCCC4)cc3)n2)c1`, 254%.
With `Cc1ccc(C)c(-c2csc(NC(=O)c3ccc(S(=O)(=O)N4CCCCC4)cc3Br)n2)c1`, the Activity was found to be 120%.
On the same count and under the same terms, the same measure for `CC(C)(C)c1csc(NC(=O)c2ccc(S(=O)(=O)N3CCCCC3)cc2)n1`: 99%; for `Cc1ccc(C)c(-c2csc(NC(=O)c3ccc(S(=O)(=O)N4CCCCC4)cn3)n2)c1`: 99%.
Still for that read-out and setting: in the case of `Cc1cc(C)cc(-c2csc(NC(=O)c3ccc(S(=O)(=O)N4CCCCC4)cc3)n2)c1` it was 97%; in that of `Cc1ccc(C)c(-c2csc(NC(=O)c3ccc(S(=O)(=O)N4CCCCC4)cc3)n2)c1`, 200%; in that of `Cc1ccc(C)c(-c2csc(NC(=O)c3ccc(S(=O)(=O)N4CCCCC4)c(Br)c3)n2)c1`, 209%.
Same read-out and setting: in the case of `CCCCCc1sc(NC(=O)c2ccc(S(=O)(=O)N3CCCCC3)cc2)nc1-c1cc(C)ccc1C` it was 117%; in that of `CC(=O)N1CCN(S(=O)(=O)c2ccc(C(=O)Nc3nc(-c4cc(C)ccc4C)cs3)cc2)CC1`, 101%; in that of `CCCCc1sc(NC(=O)c2ccc(S(=O)(=O)N3CCCCC3)cc2)nc1-c1cc(C)ccc1C`, 109%.
`Cc1cccc(C)c1-c1csc(NC(=O)c2ccc(S(=O)(=O)N3CCCCC3)cc2)n1`: the Activity is 185%.
On the same count and under the same terms, the same measure for `CCc1sc(NC(=O)c2ccc(S(=O)(=O)N3CCCCC3)cc2)nc1-c1cc(C)ccc1C`: 179%; for `Cc1ccc(C)c(-c2c[nH]c(NC(=O)c3ccc(S(=O)(=O)N4CCCCC4)cc3)n2)c1`: 99%.

The test system of a further series is BMDC. Nature of the series: Activation of NF-kappaB in mouse BMDC cells assessed as enhanced IL-12 production at 5 uM measured by ELISA relative to control. Format: cell-based.
Settings: not given
The method, boiled down:
as §1
For the compound `CCCC#Cc1sc(NC(=O)c2ccc(S(=O)(=O)N3CCCCC3)cc2)nc1-c1cc(C)ccc1C`, the result was inactive.
The same measure, in the same setting: in the case of `CCCC1CCN(S(=O)(=O)c2ccc(C(=O)Nc3nc(-c4cc(C)ccc4C)cs3)cc2)CC1` it was “inactive”.
Take `Cc1ccc(Br)c(-c2csc(NC(=O)c3ccc(S(=O)(=O)N4CCCCC4)cc3)n2)c1`: the outcome was inactive.
Still for that read-out and setting: in the case of `Cc1ccc(C)c(-c2csc(NC(=O)c3ccc(S(=O)(=O)N4CCCCC4)cc3)n2)c1` it was “inactive”.
